Measured values as given in ChEMBL document CHEMBL3997791, “Nanomolar-Potency Aminophenyl-1,3,5-triazine Activators of the Cystic Fibrosis Transmembrane Conductance Regulator (CFTR) Chloride Channel for Prosecretory Therapy of Dry Eye Diseases” (J Med Chem, 2017).

What was measured:
[1] = Chemical stability in opthalmic vehicle containing 0.3% CMC in Ringer's solution at 100 uM up to 24 hrs at 40 degC by LC-MS analysis; format: physicochemical
In short: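 Compound dissolved at 100 μM in ophthalmic vehicle (0.3% CMC in Ringer's solution), held 24 h at 40 °C; chemical integrity checked by LC/MS.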

Mus musculus = test: Induction of tear secretion in mouse lacking functional CFTR up to 250 pmol administered as single topical dose up to 6 hrs by phenol red thread test; conditions: in vivo, topical_or_ocular
In short: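 CF mice lacking functional CFTR; single ocular dose of 250 pmol in 2.5 μL ophthalmic vehicle, both eyes, vehicle control. Tear volume by phenol red thread 10 s in lateral canthus under isoflurane, measured before and at timed points after dosing. 5 mice, 10 eyes per condition.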

[2] = Metabolic stability in rat hepatic microsomes assessed as parent compound remaining at 5 uM after 60 mins in presence of NADPH by LC-MS analysis; format: ADME, Microsome; conditions: liver microsomes, read-out: Stability
In short: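 Compound at 5 μM incubated at 37 °C with rat liver microsomes (1 mg/mL) in potassium phosphate buffer with 1 mM NADPH; quenched with ice-cold EtOAc, centrifuged, supernatant analysed by LC/MS (C18, water/acetonitrile with 0.1% formic acid gradient, UV 254 nm) for parent remaining; mean ± SEM, n = 3.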

Compound	Stability [1]	Activity (Mus musculus)	remaining at 1 h, 5 µM [2] [%]
CNc1nc(Nc2ccccc2)nc(OCC(F)(F)C(F)F)n1	Stable	Non-Toxic	–
CCN(CC)c1nc(Nc2ccc3ncsc3c2)nc(OC(C(F)(F)F)C(F)(F)F)n1	–	–	60
